Results published in PubChem BioAssay.
Unmarked numbers belong to inactive results. Records with an inconclusive call do not appear. The source made the active and inactive calls.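 Rule for the calls, unless noted: active = growth inhibition above 25% in both replicates, a cutoff set 3 SD above the mean; inconclusive = above 25% in only one replicate; inactive = the rest.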

Assays:
[1] = S. cerevisiae growth inhibition in permissive medium (OD615), pilot counter-assay for S. cerevisiae lifespan shortening project, permissive growth control (AID 705); conditions: OD615, 24 h, at 10 µM, stronger effect = higher value
In short: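 System: engineered DeaD yeast; Medium: permissive raffinose/galactose medium; Compound dosing: 10 µM single dose, 0.25% DMSO; Incubation: 4 h cell pre-growth, 24 h exposure at 30 °C; Technique: OD at 615 nm; Evaluation: growth inhibition from lowered OD615 after 24 h.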

[2] = S. cerevisiae growth inhibition in restrictive medium, OD615, pilot screen, restrictive growth control, yeast lifespan reduction project (AID 706;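 active = growth inhibition above a set limit, 3 SD over mean compound inhibition, in both replicates, cut at about 43% in these data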;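 note: modified DeaD lifespan yeast strain shifted to restrictive glucose medium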); conditions: OD615, 48 h, at 10 µM, stronger effect = higher value
In short: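 Material: modified S. cerevisiae; buffer or medium: CSMM-D glucose medium; doses: one concentration, 10 µM final, 0.25% DMSO; incubation: 48 h compound exposure at 30 °C; detection: optical density at 615 nm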

[3] = doxorubicin toxicity protection in MRP-1 cells – H69AR cells, CellTiter-Glo, duplicate, MRP-1 activator project, pilot screen (AID 807;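 active = viability increase at or above a cutoff of the median across tested compounds plus 3 SD, cut at about 8.5% in these data, passing the limit was not always enough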;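 note: compound pretreatment 18-22 h then 72 h combined with doxorubicin; 0% = doxorubicin alone and 100% = vehicle without doxorubicin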); conditions: H69AR viability with doxorubicin, CellTiter-Glo luminescence; at 10 µM; stronger effect = higher value
[4] = viability of HCT116 without oncogenic beta-catenin – human colon tumor cells, pilot screen (AID 823;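 active = cell viability at or below a set limit in both duplicate runs, the limit being the all-compound median minus 4 SD, cut at about 23% in these data, passing the limit was not always enough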;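 note: 0% = wells killed by 20 µM Hyamine and 100% = untreated DMSO cell wells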); conditions: HCT116 beta-catenin knockout viability, CellTiter-Glo, 60 h; at 10 µM; stronger effect = lower value
[5] = viability of PTEN-null HCT116 cells – cell-based, HCT116 clonal line, CellTiter-Glo, pilot screen (AID 824;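 active = viability at or below 27.92% in each of two runs, the all-compound median minus 4 SD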;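 note: 0% = 20 µM Hyamine control and 100% = vehicle cell control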); conditions: HCT116 PTEN-deleted viability, 60 h, at 10 µM, stronger effect = lower value
[6] = RAM pathway blockade in budding yeast – dse1pr::URA3 reporter, 5-FOA selection, pilot screen (AID 869;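 active = inhibition over a set limit, the all-compound mean plus 3 SD, in both replicate runs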;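 note: 0% = DMSO wells with no growth and 100% = 10 µM 1-NA-PP1 with full growth; RAM network block rescues cells from 5-FOA so hits raise OD615 growth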); conditions: S. cerevisiae dse1pr::URA3 5-FOA growth, OD615, 2 d; at 10 µM; stronger effect = higher value; strain carries analog-sensitive mutant Cbk1 kinase
[7] = RAM signaling pathway blockade in yeast – S. cerevisiae, Pdr1DBD-CYC8 efflux-inhibited sensitized strain, primary screen (AID 1298;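 active = RAM network inhibition above 8.4% in each of two replicates, 3 SD over the compound average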;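 note: 0% = DMSO untreated cells without growth and 100% = 10 µM 1-NA-PP1 full growth; higher means more yeast growth rescued from 5-FOA killing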); conditions: S. cerevisiae cbk1-as DSE1-URA3 strain, 5-FOA growth OD615, 2 d; at 50 µM; stronger effect = higher value

O=C(CN1CCOc2ccccc21)N1CCCC1
growth inhibition [1]: -21.1% | growth inhibition [2]: -8.8% | viability increase [3]: -5.56% | viability [4]: 100% | viability [5]: 90.5% | inhibition [6]: 0.98% | RAM network inhibition [7]: 1.32%

COc1ccc(-n2c(Cn3c(=O)sc4ccccc43)nnc2SC)cc1
growth inhibition [1]: -12.1% | growth inhibition [2]: -8.38% | viability increase [3]: -2.26% | viability [4]: 101% | viability [5]: 89.6% | inhibition [6]: 2.47% | RAM network inhibition [7]: 1.33%

CCC(=O)Nc1c(OC(=O)CC)ccc2c(C)cc(=O)oc12
growth inhibition [1]: 5.45% | growth inhibition [2]: 4.76% | viability increase [3]: -2.02% | viability [4]: 105% | viability [5]: 88.7% | inhibition [6]: 0.835% | RAM network inhibition [7]: -0.83%

Cc1ccc(NC(=O)C2C3C=CC4(CN(Cc5cccnc5)C(=O)C24)O3)cc1 (configuration not stated)
growth inhibition [1]: 5.17% | growth inhibition [2]: -7.85% | viability increase [3]: -1.21% | viability [4]: 74.4% | viability [5]: 97.3% | inhibition [6]: 0.77% | RAM network inhibition [7]: 2.87%

COc1ccc(Cl)cc1N(CC(=O)N1CCN(Cc2ccccc2)CC1)S(C)(=O)=O
growth inhibition [1]: -5.27% | growth inhibition [2]: -11.1% | viability increase [3]: -0.51% | viability [4]: 95.9% | viability [5]: 92.8% | inhibition [6]: 1.38% | RAM network inhibition [7]: 0.41%

NC(=O)c1cc(Cl)cn(-c2ccccc2)c1=O
growth inhibition [1]: -13% | growth inhibition [2]: -5.85% | viability increase [3]: -0.12% | viability [4]: 99.7% | viability [5]: 95% | inhibition [6]: 1.81% | RAM network inhibition [7]: 4.23%

Cc1cc(NC(=O)c2cc3n(n2)C(C(F)(F)F)CC(c2ccco2)N3)no1 (configuration not stated)
growth inhibition [1]: 5.72% | growth inhibition [2]: 5.53% | viability increase [3]: -0.69% | viability [4]: 98.8% | viability [5]: 94.6% | inhibition [6]: 0.475% | RAM network inhibition [7]: 1.13%

COc1ccc(C)cc1S(=O)(=O)N1CCN(S(=O)(=O)c2cc(C)ccc2OC)C(C)C1 (configuration not stated)
growth inhibition [1]: -8.75% | growth inhibition [2]: -8.42% | viability increase [3]: -3.35% | viability [4]: 88.7% | viability [5]: 85.6% | inhibition [6]: 2.99% | RAM network inhibition [7]: 2.61%

COc1cc(OC)cc(C(=O)OCn2nnc3ccccc3c2=O)c1
growth inhibition [1]: -9.62% | growth inhibition [2]: -4.46% | viability increase [3]: -0.87% | viability [4]: 101% | viability [5]: 96.1% | inhibition [6]: 1.33% | RAM network inhibition [7]: 7.22%

Cc1ccc(-c2nc(NC(=O)CSc3nnc4scc(-c5ccccc5)n34)ns2)cc1
growth inhibition [1]: 0.135% | growth inhibition [2]: 0.99% | viability increase [3]: 1.17% | viability [4]: 74% | viability [5]: 66.8% | inhibition [6]: 2.42% | RAM network inhibition [7]: 5.6%

Cc1cc(Nc2ccc(F)cc2F)n2ncnc2n1
growth inhibition [1]: -1.61% | growth inhibition [2]: 6.47% | viability increase [3]: -1.6% | viability [4]: 96.5% | viability [5]: 97.8% | inhibition [6]: 1.35% | RAM network inhibition [7]: 1.04%

Cc1[nH]nc2c1/C(=N\O)CC(C)(C)C2
growth inhibition [1]: 12.7% | growth inhibition [2]: -8.1% | viability increase [3]: -2% | viability [4]: 94.2% | viability [5]: 98.1% | inhibition [6]: 1.48% | RAM network inhibition [7]: -1.33%

Cc1cc(C)n(S(=O)(=O)c2ccc(Cl)c(Cl)c2Cl)n1
growth inhibition [1]: -8.03% | growth inhibition [2]: 4.29% | viability increase [3]: -4.34% | viability [4]: 86% | viability [5]: 84.6% | inhibition [6]: 1.17% | RAM network inhibition [7]: 3.65%

O=C(NCc1ccc2c(c1)OCO2)Oc1ccccc1
growth inhibition [1]: -1.34% | growth inhibition [2]: 7.08% | viability increase [3]: 0.33% | viability [4]: 96.9% | viability [5]: 101% | inhibition [6]: 1.32% | RAM network inhibition [7]: 2.53%

CCCc1[nH]nc2c1C(C1CCCCC1)C(C#N)=C(N)O2 (configuration not stated)
growth inhibition [1]: -4.03% | growth inhibition [2]: -0.785% | viability increase [3]: -6.54% | viability [4]: 12.5% (active) | viability [5]: 21.4% (active) | inhibition [6]: 2.06% | RAM network inhibition [7]: 1.58%

COc1cc(C(=O)NCCc2cn3ccccc3n2)cc(OC)c1OC
growth inhibition [1]: -9.42% | growth inhibition [2]: -6.93% | viability increase [3]: -2.78% | viability [4]: 98.4% | viability [5]: 95.9% | inhibition [6]: 2.1% | RAM network inhibition [7]: 2.62%

C=CCSc1nc2c(c(=O)[nH]c(=O)n2C)n1Cc1ccc(C)cc1
growth inhibition [1]: -12.1% | growth inhibition [2]: -7.22% | viability increase [3]: -3.38% | viability [4]: 90.1% | viability [5]: 86.4% | inhibition [6]: 2.6% | RAM network inhibition [7]: 7.02%

CC(=NCCN1CCOCC1)C1=C(O)c2ccccc2C1=O
growth inhibition [1]: -5.16% | growth inhibition [2]: -12.6% | viability increase [3]: -1.7% | viability [4]: 103% | viability [5]: 100% | inhibition [6]: 1.3% | RAM network inhibition [7]: -0.73%

Cc1ccc(S(=O)(=O)NCc2ccco2)cc1C
growth inhibition [1]: -1.9% | growth inhibition [2]: -6.06% | viability increase [3]: -3.83% | viability [4]: 100% | viability [5]: 97.2% | inhibition [6]: 0.075% | RAM network inhibition [7]: 2.42%

Cc1ccc(C(C)C)c(OCC(=O)N2CCOCC2)c1
growth inhibition [1]: -10.1% | growth inhibition [2]: -20.3% | viability increase [3]: -0.67% | viability [4]: 99.3% | viability [5]: 91.4% | inhibition [6]: 1.69% | RAM network inhibition [7]: 1.97%

Cc1oc(-c2ccccc2F)nc1CS(=O)CC(=O)NCc1cccs1 (configuration not stated)
growth inhibition [1]: -2.83% | growth inhibition [2]: 26% | viability increase [3]: -2.27% | viability [4]: 99.7% | viability [5]: 93.4% | inhibition [6]: 1.64% | RAM network inhibition [7]: 8.65%

CCOC(=O)N1CCN(C(=O)C(NC(=O)C2CCC(C)CC2)C(C)C)CC1 (configuration not stated)
growth inhibition [1]: 10.9% | growth inhibition [2]: 7.68% | viability increase [3]: -0.76% | viability [4]: 101% | viability [5]: 99.9% | inhibition [6]: -0.215% | RAM network inhibition [7]: -0.98%

CC(=O)NC1(c2ccccc2)CCN(Cc2nnnn2C(C)(C)C)CC1
growth inhibition [1]: -11.8% | growth inhibition [2]: -17.9% | viability increase [3]: -0.8% | viability [4]: 102% | viability [5]: 96% | inhibition [6]: 3.53% | RAM network inhibition [7]: 1.62%

CN(CC(=O)NC1CCCCCCC1)S(=O)(=O)c1cccc2cccnc12
growth inhibition [1]: 0.055% | growth inhibition [2]: 0.405% | viability increase [3]: -1.32% | viability [4]: 93.2% | viability [5]: 87.1% | inhibition [6]: 1.26% | RAM network inhibition [7]: 2.33%

O=C(Nc1c(C(=O)N2CCCCC2)cnn1-c1ccccc1)c1ccco1
growth inhibition [1]: -2.23% | growth inhibition [2]: -5.33% | viability increase [3]: -0.92% | viability [4]: 95.2% | viability [5]: 95.5% | inhibition [6]: 1.14% | RAM network inhibition [7]: 0.25%

CC(C)(C)NC(=O)C1CN(S(=O)(=O)c2ccccc2)CCN1S(=O)(=O)c1ccccc1 (configuration not stated)
growth inhibition [1]: 5.33% | growth inhibition [2]: -4.14% | viability increase [3]: -1.07% | viability [4]: 97.3% | viability [5]: 97.1% | inhibition [6]: 2.74% | RAM network inhibition [7]: 2.81%

CC(=O)Cc1nsc(NC(=O)C2Cc3ccccc3C(=O)O2)n1 (configuration not stated)
growth inhibition [1]: -15.5% | growth inhibition [2]: -1.69% | viability increase [3]: -1.57% | viability [4]: 102% | viability [5]: 100% | inhibition [6]: 0.45% | RAM network inhibition [7]: 6.74%

COc1ccc(S(=O)(=O)n2cnc3cc(C)c(C)cc32)cc1
growth inhibition [1]: 3.51% | growth inhibition [2]: 6.05% | viability increase [3]: -1.56% | viability [4]: 90.9% | viability [5]: 93.4% | inhibition [6]: 1.26% | RAM network inhibition [7]: -1.04%

O=C(Cn1ncc2c1-c1ccccc1OC2)Nc1ccc(S(=O)(=O)N2CCCCC2)cc1
growth inhibition [1]: 0.515% | growth inhibition [2]: -5.21% | viability increase [3]: -2.69% | viability [4]: 90.7% | viability [5]: 84.8% | inhibition [6]: 0.655% | RAM network inhibition [7]: 4.53%

COc1cc2c(cc1OC)C1=C(C#N)CN(C3CCCCC3)CN1CC2
growth inhibition [1]: -11.3% | growth inhibition [2]: 4.15% | viability increase [3]: -3.47% | viability [4]: 90% | viability [5]: 81.1% | inhibition [6]: 2.15% | RAM network inhibition [7]: 3.92%

CC(=O)Nc1cc2ccc(OC(C)=O)cc2oc1=O
growth inhibition [1]: -15.3% | growth inhibition [2]: -13.9% | viability increase [3]: -4.23% | viability [4]: 107% | viability [5]: 93.8% | inhibition [6]: 1.62% | RAM network inhibition [7]: 0.82%

O=C(Cn1cc2c(n1)CCCC2)N1CCCc2ccccc21
growth inhibition [1]: 1.09% | growth inhibition [2]: 4.04% | viability increase [3]: -1.6% | viability [4]: 98.6% | viability [5]: 100% | inhibition [6]: 0.85% | RAM network inhibition [7]: 1.48%

CSC1=NCCN1C(=O)Cc1ccc(F)cc1
growth inhibition [1]: -0.72% | growth inhibition [2]: 0.85% | viability increase [3]: 2.96% | viability [4]: 105% | viability [5]: 103% | inhibition [6]: 0.725% | RAM network inhibition [7]: 4.04%

COc1ccc(OC)c(CNC(=O)Cc2c(C(=O)O)[nH]c3ccccc23)c1
growth inhibition [1]: -7.09% | growth inhibition [2]: -25% | viability increase [3]: -0.54% | viability [4]: 104% | viability [5]: 101% | inhibition [6]: -0.185% | RAM network inhibition [7]: 5.43%

COc1ccc(C2CC(c3cccc(C)c3)n3nc(N)nc3N2)cc1 (configuration not stated)
growth inhibition [1]: 6.39% | growth inhibition [2]: 9.63% | viability increase [3]: -1.84% | viability [4]: 105% | viability [5]: 92.8% | inhibition [6]: 3.25% | RAM network inhibition [7]: 1.68%

COc1ccc(N2CCN(C(=O)c3ccc(CS(=O)(=O)c4ccc(OC)cc4)o3)CC2)cc1
growth inhibition [1]: -9.34% | growth inhibition [2]: -3.61% | viability increase [3]: -1.85% | viability [4]: 92.1% | viability [5]: 79.2% | inhibition [6]: 1.83% | RAM network inhibition [7]: 4.78%
